The values below come from ChEMBL document CHEMBL1144013, “Indol-3-yl-tetramethylcyclopropyl ketones: effects of indole ring substitution on CB2 cannabinoid receptor activity” (J Med Chem, 2008).

Active and inactive are the calls of the source. The calls are words filed in the database; no cut-off is given here.

Assay [1] is filed under the species Rattus norvegicus. The assay is described as follows: Antiinflammatory activity against rat CFA-induced chronic inflammatory thermal hyperalgesia model assessed as effect on paw withdrawal latency. Type of assay: functional, organism-based. The method, boiled down: (§1)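 Rats given 150 µL of 50% CFA in PBS into right hind plantar paw; thermal hyperalgesia tested 48 h later. Compound in 5% DMSO/95% PEG; PWL read 30 min post dose in ipsilateral and contralateral paws, 3 trials ~5 min apart, mean of two shortest latencies. n = 6 per dose; compared against vehicle. Antagonist pretreatment group included.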

For assay [2], the target named is T1, Cannabinoid receptor 2 (Homo sapiens, UniProt P34972). The assay is described as follows: Agonist activity at human recombinant CB2 receptor expressed in HEK cells assessed as calcium mobilization by FLIPR. Type of assay: functional, cell-based, HEK293. A digest of the protocol:
(§2)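 HEK cells stably coexpressing human CB2 and chimeric Gαq/o5 protein, seeded 75,000/well one day before; no-wash calcium dye.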
Background: Calcium flux is commonly read through the fluorescence of an indicator in the cells.

Assay [3] addresses T1, Cannabinoid receptor 2. The assay is described as follows: Displacement of [3H]CP-55940 from human recombinant CB2 receptor expressed in HEK cells. As to conditions: read-out: Ki. Type of assay: cell-based, HEK293. On the technique in general: Displacement assays read how much labelled ligand stays bound in the presence of the test substance.
The target of assay [4] is T1, Cannabinoid receptor 2. The assay is described as follows: Agonist activity at human recombinant CB2 receptor expressed in HEK cells assessed as calcium mobilization by FLIPR relative to CP-55940. Type of assay: functional, cell-based. As to conditions: HEK293. A digest of the protocol: as §2
The species entered for assay [5] is Rattus norvegicus. Description: Antiinflammatory activity against CB1 receptor antagonist SR-141716A-pretreated rat CFA-induced chronic inflammatory thermal hyperalgesia model assessed as effect on paw withdrawal latency. Type of assay: functional, organism-based. The method, boiled down: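 Rats received 150 µL of 50% CFA in PBS into the right hind plantar paw. Thermal hyperalgesia was tested 48 h later after antagonist pretreatment, dosing in 5% DMSO/95% PEG vehicle, n = 6 per dose. Paw withdrawal latency was measured 30 min post-dose in the ipsilateral and contralateral paws, with 3 trials about 5 min apart. The value is the mean of the two shortest latencies, compared with vehicle.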

The species named for assay [6] is Homo sapiens. Description: Selectivity for human recombinant CB2 receptor over human recombinant CB1 receptor. The method, boiled down: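 Ki ratio from [3H]CP-55940 (0.5 nM) competition binding: human CB1 membranes from stably expressing […] cells versus human CB2 membranes from stably expressing HEK cells. Tris-HCl pH 7.4 buffer with EDTA, MgCl2, BSA; 90 min at 30 °C; filtration counting; nonspecific with 10 µM unlabeled ligand; ≥3 experiments in duplicate.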

Assay [7] addresses Cannabinoid receptor 1 (Homo sapiens, UniProt P21554). Description: Displacement of [3H]CP-55940 from human recombinant CB1 receptor expressed in HEK cells. Type of assay: cell-based, HEK293.
Assay [8] is filed under the species Rattus norvegicus. Description: Antiinflammatory activity against CB2 receptor antagonist SR-144528-pretreated rat CFA-induced chronic inflammatory thermal hyperalgesia model assessed as effect on paw withdrawal latency. Type of assay: functional, organism-based. The method, boiled down:
as §1

T1 sequence (P34972 whole entry): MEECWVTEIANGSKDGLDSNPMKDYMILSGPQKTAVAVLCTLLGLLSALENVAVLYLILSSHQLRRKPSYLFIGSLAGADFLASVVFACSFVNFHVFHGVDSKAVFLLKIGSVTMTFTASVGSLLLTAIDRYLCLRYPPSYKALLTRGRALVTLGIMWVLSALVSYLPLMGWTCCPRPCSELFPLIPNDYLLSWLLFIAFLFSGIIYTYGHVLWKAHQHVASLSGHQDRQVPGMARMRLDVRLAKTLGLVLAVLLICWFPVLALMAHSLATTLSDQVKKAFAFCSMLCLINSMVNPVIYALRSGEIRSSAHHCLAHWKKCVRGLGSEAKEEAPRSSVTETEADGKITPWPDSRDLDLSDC
Chain of Cannabinoid receptor 1 (P21554 whole entry): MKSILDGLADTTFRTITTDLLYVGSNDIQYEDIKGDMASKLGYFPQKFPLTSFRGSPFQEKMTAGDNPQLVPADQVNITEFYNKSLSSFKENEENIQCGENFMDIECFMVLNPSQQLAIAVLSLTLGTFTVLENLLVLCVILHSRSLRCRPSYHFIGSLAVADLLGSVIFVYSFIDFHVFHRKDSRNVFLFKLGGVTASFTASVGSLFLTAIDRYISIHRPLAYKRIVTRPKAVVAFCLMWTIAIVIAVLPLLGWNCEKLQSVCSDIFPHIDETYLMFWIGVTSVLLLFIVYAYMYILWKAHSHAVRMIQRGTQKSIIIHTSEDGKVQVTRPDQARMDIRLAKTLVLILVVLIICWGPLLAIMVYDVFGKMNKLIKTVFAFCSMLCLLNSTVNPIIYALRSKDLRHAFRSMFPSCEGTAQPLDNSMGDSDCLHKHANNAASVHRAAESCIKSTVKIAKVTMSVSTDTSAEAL

Usually EC50 stands for the midpoint of the concentration-response curve. For orientation: Ki means the dissociation constant of the complex between target and ligand, obtained from inhibition or displacement. For the molecule `CC1(C)C(C(=O)c2cn(CC3CCOCC3)c3cccc(O)c23)C1(C)C`, the Activity result in assay [1] was “Dose-dependent effect”; in assay [4], 94%. For the same molecule, the EC50 in assay [2] stood at 64 nM. In addition, in assay [3], the Ki came out at 3.9 nM.
As for `Cc1c(C(=O)NN2CCCCC2)nn(-c2ccc(Cl)cc2Cl)c1-c1ccc(Cl)cc1`, the outcome in assay [5] was Active.
Consider `CC1(C)C(C(=O)c2cn(CC3CCOCC3)c3cc(-c4ccccc4)ccc23)C1(C)C`, for which, in assay [1], the outcome was inactive. For the same molecule, the Ratio Ki in assay [6] amounted to 556. The EC50 in assay [2] was more than 10000 nM. In addition, the inhibition constant (Ki) was 0.41 nM in assay [3] and 228 nM in assay [7] (read-out: Ki).
Take `Cc1ccc(Cn2nc(C(=O)NC3C(C)(C)C4CC[C@@]3(C)C4)cc2-c2ccc(Cl)c(C)c2)cc1` (stereo partly drawn): the outcome in assay [8] was inactive.
For the molecule `COc1cccc2c1c(C(=O)C1C(C)(C)C1(C)C)cn2CC1CCOCC1`, in assay [6], the Ratio Ki was 330. Moreover, the half-maximal effective concentration (EC50) in assay [2] was 81 nM. The inhibition constant (Ki) was 3.3 nM in assay [3] and 1090 nM in assay [7] (read-out: Ki). Besides, in assay [4], the Activity is 37%.
In the same order, the values of `COc1ccc2c(c1)c(C(=O)C1C(C)(C)C1(C)C)cn2CC1CCOCC1` are 61, 61 nM, 4.6 nM, 282 nM and 35%.
Regarding `CC1(C)C(C(=O)c2cn(CC3CCOCC3)c3ccc(F)cc23)C1(C)C`, the Ratio Ki in assay [6] was 756. The EC50 in assay [2] worked out at 22 nM. Moreover, the inhibition constant Ki in assay [3] amounted to 1.6 nM; in assay [7] (read-out: Ki), 1210 nM. The Activity in assay [4] came to 88%.
Regarding `CC1(C)C(C(=O)c2cn(CC3CCOCC3)c3cc(O)ccc23)C1(C)C`, in assay [6], the Ratio Ki is more than 353. For the same molecule, the EC50 in assay [2] amounted to 15 nM. The inhibition constant Ki is 8.5 nM in assay [3], more than 3000 nM in assay [7] (read-out: Ki) and more than 3020 nM in assay [7] (read-out: Log Ki (converted)). For the same molecule, in assay [4], the Activity was determined as 107%.
For the molecule `CC1(C)C(C(=O)c2cn(CC3CCOCC3)c3cccc(OCc4ccccc4)c23)C1(C)C`, the Ratio Ki in assay [6] is more than 1080. Besides, in assay [2], the EC50 is 383 nM. Also, the inhibition constant Ki in assay [3] is 9.3 nM; in assay [7] (read-out: Ki), more than 10000 nM. Besides, in assay [4], the Activity was 45%.
On to `CC1(C)C(C(=O)c2cn(CCN3CCOCC3)c3cccc(N)c23)C1(C)C`, for which the Ratio Ki in assay [6] was more than 109. Moreover, the concentration for a half-maximal effect (EC50) in assay [2] was 50 nM. Moreover, the Ki is 32 nM in assay [3], more than 3500 nM in assay [7] (read-out: Ki) and more than 3470 nM in assay [7] (read-out: Log Ki (converted)). In assay [4], the Activity is 41%.
For `CC1(C)C(C(=O)c2cn(CC3CCOCC3)c3ccc(CO)cc23)C1(C)C`, in assay [6], the Ratio Ki is more than 88. Further, the EC50 in assay [2] came to 73 nM. Besides, the figures for the inhibition constant (Ki) in assay [3] and in assay [7] (read-out: Ki) were 113 nM and more than 10000 nM, respectively. Further, in assay [4], the Activity worked out at 53%.
In the same order, the values of `CC1(C)C(C(=O)c2cn(CC3CCOCC3)c3c(F)c(F)c(F)c(F)c23)C1(C)C` are 13, 37 nM, 5 nM, 66 nM and 88%.
In the same order, the values of `CC1(C)C(C(=O)c2cn(CCN3CCOCC3)c3cc(O)ccc23)C1(C)C` are more than 92, 186 nM, 109 nM, more than 10000 nM and 62%.
Consider `Cc1c(C(=O)C2C(C)(C)C2(C)C)c2ccccc2n1CCN1CCOCC1`, for which, in assay [6], the Ratio Ki was more than 370. Also, the EC50 in assay [2] amounted to 227 nM. Besides, the values for the Ki in assay [3] and in assay [7] (read-out: Ki) were 27 nM and more than 10000 nM, respectively. The Activity in assay [4] stood at 60%.
In the same order, the values of `CC1(C)C(C(=O)c2cn(CC3CCOCC3)c3ccc(Br)cc23)C1(C)C` are 292, 280 nM, 6.6 nM, 1930 nM and 54%.
Take `CC1(C)C(C(=O)c2cn(CCN3CCOCC3)c3ccccc23)C1(C)C`: in assay [1], the result was Active. Further, in assay [2], the EC50 was found to be 14 nM. Moreover, in assay [3], the Ki is 4.4 nM. In addition, the Activity in assay [4] was found to be 71%.
In the case of `CC1(C)C(C(=O)c2cn(CC3CCOCC3)c3ccc(N)cc23)C1(C)C`, the Ratio Ki in assay [6] is 108. For the same molecule, the EC50 in assay [2] is 10 nM. Moreover, the Ki in assay [3] was 9.3 nM; in assay [7] (hek293, read-out: Ki), more than 1000 nM; in assay [7] (read-out: Log Ki (converted)), more than 1000 nM. For the same molecule, the Activity in assay [4] is 80%.
